An excerpt weighted towards active compounds, which were near 3.5% of everything screened.
MrgX1 agonist – human MrgX1 receptor agonism, primary screen | Q96LB2 | MrgX1-HEK293 cells, Fluo-4 calcium fluorescence, agonist mode; hits give high values | B-score at 10 µM | hit rate 0.44% among 310,000;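 active = calcium response B-score plate-corrected fluorescence ratio at least 3 library SD, with starting fluorescence B-score inside 5 SD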
Target sequence (Q96LB2 whole entry, looked up): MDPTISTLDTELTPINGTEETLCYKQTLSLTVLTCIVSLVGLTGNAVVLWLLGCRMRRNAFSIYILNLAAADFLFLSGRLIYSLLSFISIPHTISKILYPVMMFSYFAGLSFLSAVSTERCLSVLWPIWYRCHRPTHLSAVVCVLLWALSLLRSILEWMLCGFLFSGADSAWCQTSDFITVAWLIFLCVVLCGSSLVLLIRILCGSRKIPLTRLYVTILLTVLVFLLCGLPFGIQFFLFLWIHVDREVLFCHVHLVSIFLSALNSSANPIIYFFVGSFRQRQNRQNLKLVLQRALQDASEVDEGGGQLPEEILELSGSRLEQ
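Material: MrgX1-expressing HEK293 cells / Dosing: compound as first of three additions / Incubation: overnight seeding, then 1 h dark dye loading / Signal: Fluo-4 NW calcium fluorescence / Evaluation: B-scored fluorescence response ratio / Benchmarks: positive and negative control wells on each plate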
MrgX1 antagonist – blocks BAM8-22 activation of human MrgX1 receptor; Q96LB2; hit rate 1.3% among 310,000; B-score at 10 µM; MRGX1-HEK293 calcium flux, Fluo-4, BAM8-22 antagonism; hits give low values;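 active = calcium-response B-score plate-corrected more than 3 library SD below zero, starting fluorescence within 5 deviations, no agonist response on first addition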;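 note: peak minus trough fluorescence over baseline after final BAM8-22 challenge near maximal dose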
RGS4 pot – potentiators or activators of RGS4. HEK293 M3R/inducible RGS4, carbachol calcium flux Fluo4; hits give low values. B-score at 10 µM. hit rate 0.92% among 310,000;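 active = B-score of the integrated calcium signal more than 4 SD below the library mean, with starting fluorescence not abnormally high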;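 note: negative B-score means reduced calcium response which marks RGS4 activation or potentiation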
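Detection: kinetic calcium fluorescence imaging with Fluo4-AM dye, 2 µM / Material: HEK293 cells with stable M3R and inducible RGS4 / Schedule: recording 10 s baseline at 1 Hz, 100 s post-agonist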
RGS4 block – inhibitors of human RGS4; B-score at 10 µM; HEK293 M3R/RGS4 inducible, Fluo-4 calcium flux; hits give high values; triggered by carbachol at its EC20; P49798; hit rate 0.45% among 310,000;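 active = B-score, a plate-corrected calcium signal, over three deviations above library mean, with baseline fluorescence within five deviations of library mean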;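 note: RGS4 expression induced by doxycycline in cells with stable M3 receptor; B-score is computed from the integrated fluorescence ratio over baseline after carbachol; higher B-score means a larger calcium signal and so more RGS4 inhibition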
Target sequence (P49798 whole entry, looked up): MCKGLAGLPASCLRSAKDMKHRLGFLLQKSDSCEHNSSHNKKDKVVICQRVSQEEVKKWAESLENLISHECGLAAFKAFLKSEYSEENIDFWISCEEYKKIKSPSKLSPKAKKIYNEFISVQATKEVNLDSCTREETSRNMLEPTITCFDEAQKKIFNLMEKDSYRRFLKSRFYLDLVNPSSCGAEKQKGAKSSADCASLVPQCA
MrgX1 allo act – human MrgX1 positive allosteric modulation, primary screen; MrgX1-HEK293, Fluo-4 calcium flux, FDSS; hits give high values; Q96LB2; B-score at 10 µM; hit rate 0.63% among 310,000; AID 588675;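 active = plate-corrected calcium response at least 3 library SD above typical, normal starting fluorescence, not activating the receptor alone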;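 note: compound read alongside a low EC10 to EC30 dose of BAM8-22 agonist; peak minus trough fluorescence over baseline measured at the second addition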
RGS4 inh valid – validation of RGS4 inhibitors. hit rate 65% among 1,700. shares compounds with RGS4 block. calcium response, % at 10 µM. HEK293 M3R/RGS4, carbachol calcium Fluo-4 fluorescence; carbachol added at its EC20; 0 = buffer wells, 100 = carbachol control;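 active = duplicate-averaged calcium response above the buffer-only control mean plus 5 SD of those controls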;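 note: integrated fluorescence ratio F max minus min over baseline F0; higher response in RGS4-induced cells means RGS4 inhibition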
RGS4 uninduced – counter-screen for RGS4 inhibitors: effect in non-induced cells; shares compounds with RGS4 block; HEK293 M3R non-induced, carbachol calcium Fluo-4; submaximal (EC20) carbachol stimulus; buffer wells 0%, carbachol control wells 100%; activity (percent), % at 10 µM; hit rate 20% among 1,900; AID 493000; call rule not given here;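 note: RGS4 induction absent so cells express M3R without RGS4; higher means more calcium signal and flags a non-specific hit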
RGS4 inh ctr2 – signal in non-induced cells without carbachol, RGS4 inhibitor counter-screen; shares compounds with RGS4 block; hit rate 22% among 1,900; calcium response (agonist-mode artifact), % at 10 µM; HEK293 M3R/RGS4 non-induced, Fluo-4 calcium, no carbachol; normalised: buffer wells 0%, carbachol wells 100%; AID 493001;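 active = duplicate-averaged calcium rise in uninduced cells above buffer wells' mean plus 5 SD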
* hit, by the source's call; i = inactive; x = no result shown.

SMILES | MrgX1 agonist | MrgX1 antagonist | RGS4 pot | RGS4 block | MrgX1 allo act | RGS4 inh valid | RGS4 uninduced | RGS4 inh ctr2
COc1ccc(Nc2nnc(-c3ccc(C)cc3)c3ccccc23)cc1C(=O)N1CCCCC1 | i | i | i | i | i | x | i | i
O=C(CSc1nc(C(F)(F)F)cc(=O)[nH]1)Nc1nccs1 | i | i | i | i | i | x | x | x
CC(C)c1ccc(/C=C(\c2nc3ccccc3[nH]2)S(=O)(=O)c2ccccc2)cc1 | i | i | i | i | i | x | x | x
O=C(NC1CCCc2ccccc21)c1c(F)cccc1Cl (stereo not drawn) | i | i | i | i | i | x | x | x
O=C(Cn1cnc([N+](=O)[O-])c1)NCc1ccc(F)cc1 | i | i | i | i | i | x | x | x
COc1ccccc1/C=C/C=N/n1c(-c2ccccn2)n[nH]c1=S | i | i | i | i | i | x | x | x
CCOc1ccc(NC(=O)CC2C(=O)N(C)C(=S)N2Cc2ccc3c(c2)OCO3)cc1 (stereo not drawn) | i | i | i | i | i | x | x | x
C=C1C(=O)[C@@]23[C@H](O)C[C@@H]4C(C)(C)CC[C@H](O)[C@@]4(C)[C@@H]2CC[C@@H]1[C@H]3O | i | i | i | 4.9* | i | i | i | i
CCOC(=O)[C@@H]1[C@H]2COc3ccccc3[C@H]2N2C(=O)N(c3ccc(C)cc3)C(=O)[C@]12C | i | i | i | i | i | i | i | i
CC1=NOC(=O)/C1=C/c1ccc(O)c(Cl)c1 | 37* | i | i | 8.2* | i | 17%* | i | 50%*
O=C(CSc1ncccn1)NCc1cccc(Cl)c1 | i | i | i | i | i | x | x | x
Cc1[nH]n(-c2ccc(Br)cc2)c(=O)c1C=Nc1ccc(S(=O)(=O)Nc2nccs2)cc1 | i | i | i | 18* | i | 9.5%* | i | i
COc1ccc(-c2cc(C(=O)NCc3ccco3)c3ccccc3n2)cc1 | i | i | i | i | i | x | x | x
CCC(=O)Nc1ccc(C=C(C(C)=O)C(C)=O)cc1 | i | i | i | 5* | i | 56%* | 29%* | 16%*
Clc1ccc(-n2nnnc2-c2ccccc2)cc1 | i | i | x | x | i | x | x | x
CCOC(=O)[C@@H]1[C@H]2COc3cc(OC)ccc3[C@@H]2N2C(=O)N(c3cccc(Cl)c3)C(=O)[C@@]12C | i | i | i | i | i | i | i | i
CCC(c1nnnn1Cc1ccco1)N(Cc1cc2cc(C)cc(C)c2[nH]c1=O)CC1CCCO1 (stereo not drawn) | i | i | i | 5.8* | i | i | i | i
O=c1c2ccccc2nc2c3ccccc3c(NCc3ccco3)nn12 | i | i | i | 4.9* | i | i | i | i
O=C(OCC(=O)c1ccccc1Cl)c1cnccn1 | i | i | i | i | i | x | x | x
O=C(Cc1n[nH]c(=O)c2ccccc12)OCC(=O)c1ccccc1Cl | i | i | i | i | i | x | x | x
Cc1cccc(OCC(=O)N/N=C\c2cn(C)c3ccccc23)c1 | i | i | i | 7.3* | i | i | i | i
CC(C)(C)c1cccc(/C=N/O)c1O | i | i | i | 11* | i | 24%* | 44%* | i
CC1=NN(c2cccc(C(=O)O)c2)C(=O)/C1=C\C=C\c1ccco1 | i | i | i | 9.8* | i | 16%* | 34%* | i
Cc1cc(C)n(-c2cc(C(C)(C)C)nc3c(-c4ccc(Cl)cc4)cnn23)n1 | i | i | i | 8.6* | i | 33%* | i | i
CCOC(=O)NC(=O)C(=CNc1ccc(C)cc1)C(=O)NC(=O)OCC | i | i | i | i | i | x | x | x
SMILES | MrgX1 agonist | MrgX1 antagonist | RGS4 pot | RGS4 block | MrgX1 allo act | RGS4 inh valid | RGS4 uninduced | RGS4 inh ctr2
CN1/C(=C\C(=S)NC(=O)c2cccc(Br)c2)C(C)(C)c2ccccc21 | i | i | i | i | i | x | x | x
CCCCCCc1ccc(-c2ncc(N)cn2)cc1 | i | i | i | 6.7* | i | 29%* | 61%* | i
Cc1cc(C)cc(N(CC(=O)Nc2ccc(C(F)(F)F)cc2)S(=O)(=O)c2c(C)[nH]c(=O)[nH]c2=O)c1 | i | i | i | 6.5* | i | i | i | i
CCCCOc1ccc(C(=O)N2CCC(C)CC2)cc1 | i | i | i | i | i | x | x | x
CCOc1ccc(NC(=O)C(c2ccccn2)N(C(=O)CCl)c2ccc(F)cc2)cc1 (stereo not drawn) | i | i | i | i | i | x | x | x
CN1CCN(c2nc3c(c(=O)n(C)c(=O)n3C)n2Cc2cccc3ccccc23)CC1 | i | i | i | i | i | x | x | x
CC1CCN(c2c(NCC3CCC(C(=O)NCc4ccccc4)CC3)c(=O)c2=O)CC1 (stereo not drawn) | i | i | i | i | i | x | i | i
CCOC(=O)/C(C#N)=C/c1cc2ccc(C)cc2nc1Cl | i | i | i | i | i | x | x | x
CSc1nc2ccccc2cc1/C=C(\C#N)c1cccc(Cl)c1 | i | i | i | i | i | x | x | x
CN1C(=O)/C(=C/c2cccc([N+](=O)[O-])c2)C(=O)N1c1ccccc1 | i | i | i | 36* | i | 44%* | 37%* | i
Cc1sc(NC(=O)c2cc(-c3ccccc3)nc3ccccc23)c(C(N)=O)c1C | i | i | i | i | i | x | i | i
COc1cc(/C=C/C(=O)c2ccc([N+](=O)[O-])o2)ccc1O | i | i | i | 8.7* | i | 39%* | i | i
OCCN1CCN(CC/C=C2/c3ccccc3CSc3ccccc32)CC1 | i | i | i | i | i | x | x | x
C=C1c2cc3c(cc2NC(=S)N1Cc1ccccc1)OCO3 | i | i | i | i | i | x | x | x

Bioassay records (PubChem)
